Calls of active or inactive are those of the source. No cut-off for these calls is given here.
What was measured:
[1] = Antiproliferative activity in human SF539 cells assessed as cell growth inhibition after 48 hrs by SRB assay; format: functional; details: SF-539, 48 h
Outline: (§1)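 NCI-60 screen: cells exposed to compound at 100, 10, 1, 0.1 and 0.01 μM for 48 h, then sulforhodamine B staining. Optical density ratio to control plotted as percent growth versus log10 concentration; GI50 interpolated between points above and below 50% growth.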

[2] = Antiproliferative activity in human […] cells assessed as cell growth inhibition after 48 hrs by SRB assay; format: functional; outline: as §1
[3] = Antiproliferative activity in human DU145 cells assessed as cell growth inhibition after 48 hrs by SRB assay; format: functional; details: DU-145, 48 h; outline: as §1
[4] = Antiproliferative activity in human UACC62 cells assessed as cell growth inhibition after 48 hrs by SRB assay; format: functional; details: UACC-62, 48 h; outline: as §1
[5] = Antiproliferative activity in human HOP62 cells assessed as cell growth inhibition after 48 hrs by SRB assay; format: functional; details: HOP-62, 48 h; outline: as §1
SN12C = assay: Antiproliferative activity in human SN12C cells assessed as cell growth inhibition after 48 hrs by SRB assay; format: functional; outline: as §1
[6] = biological target: T1, DNA topoisomerase 1 (Homo sapiens) (UniProt P11387); assay: Inhibition of human recombinant Top1 expressed in baculovirus using [32P]-3-end labeled 117 bp DNA oligonucleotide as substrate assessed as enzyme mediated DNA cleavage after 20 mins by SDS-PAGE analysis relative to camptothecin; parameters: concentration or dose not given beside the values
T1 sequence (whole entry): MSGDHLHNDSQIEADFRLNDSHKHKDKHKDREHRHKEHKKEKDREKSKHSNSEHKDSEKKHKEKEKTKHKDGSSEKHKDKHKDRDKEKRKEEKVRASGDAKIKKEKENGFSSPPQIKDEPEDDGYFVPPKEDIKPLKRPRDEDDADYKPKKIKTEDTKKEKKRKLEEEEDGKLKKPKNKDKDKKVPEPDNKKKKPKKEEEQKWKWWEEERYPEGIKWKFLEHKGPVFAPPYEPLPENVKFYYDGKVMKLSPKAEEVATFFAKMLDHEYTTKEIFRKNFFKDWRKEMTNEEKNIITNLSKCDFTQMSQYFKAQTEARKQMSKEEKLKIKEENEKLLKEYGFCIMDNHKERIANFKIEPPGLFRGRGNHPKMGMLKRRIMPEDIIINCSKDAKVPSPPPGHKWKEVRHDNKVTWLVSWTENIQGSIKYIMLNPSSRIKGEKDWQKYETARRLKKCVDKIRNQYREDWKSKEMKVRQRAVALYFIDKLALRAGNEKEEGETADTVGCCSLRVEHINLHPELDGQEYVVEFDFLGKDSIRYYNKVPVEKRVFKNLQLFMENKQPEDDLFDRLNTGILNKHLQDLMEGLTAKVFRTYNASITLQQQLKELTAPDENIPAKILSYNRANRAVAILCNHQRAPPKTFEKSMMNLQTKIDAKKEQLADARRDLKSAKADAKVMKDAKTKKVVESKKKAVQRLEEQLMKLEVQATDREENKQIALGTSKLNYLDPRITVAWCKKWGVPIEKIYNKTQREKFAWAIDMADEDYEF
Outline: (§2)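 Baculovirus-purified human recombinant Top1 with ~2 nM 117-bp oligonucleotide, 3'-end labeled by Klenow fill-in with [α-32P]dGTP. Stopped with 0.5% SDS and formamide dye; 20% denaturing PAGE, phosphoimager.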

MCF7 = assay: Antiproliferative activity in human MCF7 cells assessed as cell growth inhibition after 48 hrs by SRB assay; format: functional; details: MCF7, 48 h; outline: as §1
[7] = Antiproliferative activity in human HCT116 cells assessed as cell growth inhibition after 48 hrs by SRB assay; format: functional; details: HCT-116, 48 h; outline: as §1
[8] = biological target: T1, DNA topoisomerase 1 (Homo sapiens); assay: Inhibition of human recombinant Top1 expressed in baculovirus using [32P]-3-end labeled 117 bp DNA oligonucleotide as substrate assessed as enzyme mediated DNA cleavage at 0.1 to 100 uM after 20 mins by SDS-PAGE analysis relative to camptothecin; parameters: scale not given: the % may be the effect or the level left; outline: as §2
[9] = Drug uptake in RPMI1640 medium treated with2-Methoxy-6-(3-morpholinopropyl)-5,12-dioxo-6,12-dihydro-5H-[1,3]dioxolo[4,5:5,6]indeno[1,2-c]isoquinolin-3-yl Methyl Succinate by at 10 uM after 99 hrs by LC-MS analysis; format: physicochemical
Outline: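 Compound (10 μM) incubated in cell-free RPMI 1640 medium at 37 °C for 99 h. Aliquot filtered and analysed by LC-MS, diode-array detection at 280 nm, flow 0.75 mL/min, for conversion to parent phenol.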

Plasma [10] = assay: Drug uptake in rat plasma treated with of 2-Methoxy-6-(3-morpholinopropyl)-5,12-dioxo-6,12-dihydro 5H-[1,3]dioxolo[4,5:5,6]indeno[1,2-c]isoquinolin-3-yl Acetate after 15 mins by LC-MS/MS analysis; format: ADME, cell-free; details: 0.25 h
Outline: (§3)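 Rat plasma at 37 °C with compound at 5 μM, duplicate runs alongside enalapril and warfarin controls. Aliquots taken at 0, 1, 3, 5 and 15 min into three volumes ice-cold methanol with propranolol internal standard, held ≥10 min at -20 °C, centrifuged. Parent quantified by LC-MS/MS in positive ion mode, expressed as % of time-zero concentration.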

[11] = Half life in rat plasma at 5 uM by LC-MS/MS analysis; format: ADME, cell-free; outline: as §3
Plasma [12] = assay: Drug metabolism in rat plasma assessed as compound 9 formation at 5 uM after 15 mins by LC-MS/MS analysis; format: ADME, cell-free; details: 0.25 h; outline: as §3

| Compound | GI50 [1] | GI50 [2] | GI50 [3] | GI50 [4] | GI50 [5] | GI50 (SN12C) | Activity [6] | GI50 (MCF7) | GI50 [7] | Activity [8] | Drug uptake [9] | Drug uptake (Plasma [10]) | half-life at 5 µM [11] | Drug metabolism (Plasma [12]) |
| --- | --- | --- | --- | --- | --- | --- | --- | --- | --- | --- | --- | --- | --- | --- |
| COC(=O)CCC(=O)Oc1cc2c3c(n(CCCN4CCOCC4)c(=O)c2cc1OC)-c1cc2c(cc1C3=O)OCO2 | < 10 nM | 66 nM | < 10 nM | < 10 nM | < 10 nM | < 10 nM | 20% | < 10 nM | 14 nM | – | – | – | – | – |
| COc1cc2c(=O)n(CCCN3CCOCC3)c3c(c2cc1OC(=O)c1ccccc1)C(=O)c1cc2c(cc1-3)OCO2 | 37 nM | 4570 nM | 51 nM | 96 nM | 79 nM | 54 nM | – | 33 nM | 850 nM | 20% | – | – | – | – |
| COc1cc2c3c(n(CCCN4CCOCC4)c(=O)c2cc1O)-c1cc2c(cc1C3=O)OCO2 | < 10 nM | 30 nM | < 10 nM | < 10 nM | 10 nM | < 10 nM | 75% | < 10 nM | 20 nM | – | Active | Active | – | – |
| COc1cc2c3c(n(CCCN4CCOCC4)c(=O)c2cc1OS(=O)(=O)O)-c1cc2c(cc1C3=O)OCO2 | 263 nM | 1120 nM | 417 nM | 263 nM | 389 nM | 355 nM | – | 209 nM | 389 nM | 50% | – | – | – | – |
| COc1cc2c3c(n(CCCN4CCOCC4)c(=O)c2cc1OC(=O)c1cccnc1)-c1cc2c(cc1C3=O)OCO2 | < 10 nM | 15 nM | < 10 nM | < 10 nM | < 10 nM | < 10 nM | 20% | < 10 nM | < 10 nM | – | – | – | – | – |
| COc1cc2c3c(n(CCCN4CCOCC4)c(=O)c2cc1OC(=O)c1ccccc1)-c1cc2c(cc1C3=O)OCO2 | 135 nM | 30900 nM | 724 nM | 59 nM | 2140 nM | 195 nM | 20% | 15 nM | 5890 nM | – | – | – | – | – |
| COc1cc2c3c(n(CCCN4CCOCC4)c(=O)c2cc1OC)-c1cc2c(cc1C3=O)OCO2 [INDOTECAN] | 40 nM | 74100 nM | – | 30 nM | – | – | 100% | 374 nM | – | – | – | – | – | – |
| COc1cc2c3c(n(CCCN4CCOCC4)c(=O)c2cc1OC(=O)N(C)C)-c1cc2c(cc1C3=O)OCO2 | 21 nM | 105 nM | 32 nM | 17 nM | 32 nM | 25 nM | 50% | < 10 nM | 26 nM | – | – | – | – | – |
| COc1cc2c(=O)n(CCCN3CCOCC3)c3c(c2cc1OC(=O)N(C)C)C(=O)c1cc2c(cc1-3)OCO2 | 1860 nM | 12000 nM | 1550 nM | 4470 nM | 1700 nM | 2400 nM | – | 22 nM | 6070 nM | 75% | – | – | – | – |
| COc1cc2c(=O)n(CCCN3CCOCC3)c3c(c2cc1O)C(=O)c1cc2c(cc1-3)OCO2 | – | 871 nM | – | – | – | – | 50% | – | – | – | – | – | – | – |
| COc1cc2c3c(n(CCCN4CCOCC4)c(=O)c2cc1OC(C)=O)-c1cc2c(cc1C3=O)OCO2 | < 10 nM | 269 nM | < 10 nM | < 10 nM | < 10 nM | < 10 nM | inactive | < 10 nM | < 10 nM | – | – | – | 54 s | metabolite_detected |
| COc1cc2c(=O)n(CCCN3CCOCC3)c3c(c2cc1OC(C)=O)C(=O)c1cc2c(cc1-3)OCO2 | < 10 nM | 138 nM | < 10 nM | 18 nM | 18 nM | < 10 nM | – | < 10 nM | 29 nM | 50% | – | – | – | – |
| COC(=O)CCC(=O)Oc1cc2c(=O)n(CCCN3CCOCC3)c3c(c2cc1OC)C(=O)c1cc2c(cc1-3)OCO2 | < 10 nM | 37 nM | 14 nM | 18 nM | 16 nM | < 10 nM | inactive | < 10 nM | 20 nM | – | – | – | – | – |
| COc1cc2c(=O)n(CCCN3CCOCC3)c3c(c2cc1OC(=O)c1cccnc1)C(=O)c1cc2c(cc1-3)OCO2 | < 10 nM | 295 nM | 13 nM | 22 nM | 12 nM | < 10 nM | – | < 10 nM | 30 nM | 75% | – | – | – | – |

Reference: ChEMBL document CHEMBL3822428, “Design, Synthesis, and Biological Evaluation of Potential Prodrugs Related to the Experimental Anticancer Agent Indotecan (LMP400)” (J Med Chem, 2016)
